The target of assay [1] is T1, Tyrosine-protein phosphatase non-receptor type 1 (Homo sapiens, UniProt P18031).
T1 sequence (P18031 whole entry): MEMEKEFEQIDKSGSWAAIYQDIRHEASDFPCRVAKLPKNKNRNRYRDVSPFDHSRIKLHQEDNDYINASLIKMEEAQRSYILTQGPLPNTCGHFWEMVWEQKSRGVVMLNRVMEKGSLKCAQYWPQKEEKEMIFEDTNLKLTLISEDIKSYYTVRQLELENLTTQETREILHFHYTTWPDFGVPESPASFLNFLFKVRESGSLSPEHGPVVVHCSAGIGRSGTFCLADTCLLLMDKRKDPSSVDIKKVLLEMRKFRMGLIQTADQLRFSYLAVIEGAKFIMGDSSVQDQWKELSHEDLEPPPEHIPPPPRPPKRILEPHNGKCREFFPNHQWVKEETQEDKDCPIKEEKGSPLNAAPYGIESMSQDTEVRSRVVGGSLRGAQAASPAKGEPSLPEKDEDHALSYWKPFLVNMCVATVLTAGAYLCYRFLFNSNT
The experiment in a line: Inhibition of PTP1B (unknown origin) assessed as decrease in p-nitrophenolate formation using pNPP as substrate incubated for 15 mins by spectrophotometric method.

Assay [2] in a line: Antioxidant activity assessed as DPPH radical scavenging activity. The class given is functional. (In general: DPPH is a stable violet radical that fades when it is reduced.)
The target in assay [3] is T1, Tyrosine-protein phosphatase non-receptor type 1. Nature of the assay: Inhibition of PTP1B (unknown origin) assessed as decrease in p-nitrophenolate formation using pNPP as substrate by Dixon plot analysis. Put shortly:
(§1)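 Kinetic analysis of human recombinant PTP1B with p-NPP substrate, run at several inhibitor levels. Ki was obtained from Dixon plots, and the inhibition mode from Lineweaver–Burk plots.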

The target in assay [4] is T2, Tyrosine-protein phosphatase non-receptor type 1 (Homo sapiens) (UniProt P18031).
T2 sequence (whole entry): T1 sequence (P18031 whole entry)
The experiment in a line: Noncompetitive inhibition of PTP1B (unknown origin) assessed as decrease in p-nitrophenolate formation using pNPP as substrate by Lineweaver-Burk plot analysis. The essentials:
as §1

Active and inactive are the calls of the source. The calls are words filed in the database; no cut-off is given here.

With `Oc1ccc(/C=C/c2cc(O)cc(O)c2O)cc1`, the 50% inhibitory concentration (IC50) (as a rule, the concentration that inhibits the measured activity by half) in assay [1] amounted to 12.1 µM; in assay [2], 400 µM.

Turning to `O=C(O)c1cc(O)cc(O)c1C(=O)Cc1ccc(O)cc1`, the IC50 in assay [1] is more than 50 µM.

Take `Oc1ccc(/C=C/c2cc(O)cc(O)c2O[C@@H]2OC[C@@H](O)[C@H](O)[C@H]2O)cc1`: the IC50 in assay [1] was more than 50 µM.

Consider `O=C(O[C@H]1[C@H](Oc2c(O)cc(O)cc2/C=C/c2ccc(O)cc2)O[C@H](CO)[C@@H](O)[C@@H]1O)c1cc(O)c(O)c(O)c1`, for which the IC50 in assay [1] is more than 50 µM.

Regarding `OC[C@H]1O[C@@H](Oc2c(O)cc(O)cc2[C@H]2c3c(cc(O)c(O[C@@H]4O[C@H](CO)[C@@H](O)[C@H](O)[C@H]4O)c3/C=C/c3ccc(O)cc3)O[C@@H]2c2ccc(O)cc2)[C@H](O)[C@@H](O)[C@@H]1O`, the IC50 in assay [1] is more than 50 µM.

Take `COc1cc([C@@H]2CC(=O)Oc3cc(O)c(O[C@@H]4O[C@H](CO)[C@@H](O)[C@H](O)[C@H]4O)c(/C=C/c4ccc(O)cc4)c32)ccc1O`: the IC50 in assay [1] is more than 50 µM.

With `COc1cc(/C=C/C(=O)O[C@@H]2[C@@H](O)[C@H](Oc3c(O)cc(O)cc3/C=C/c3ccc(O)cc3)O[C@H](CO)[C@H]2O)ccc1O`, in assay [1], the IC50 was found to be 27.4 µM.

With `O=COC[C@H]1O[C@@H](Oc2c(O)cc(O)cc2/C=C/c2ccc(O)cc2)[C@H](O)[C@@H](O)[C@@H]1O`, the IC50 in assay [1] was more than 50 µM.

Regarding `CC(=O)O[C@@H]1[C@@H](O)[C@H](Oc2c(O)cc(O)cc2/C=C/c2ccc(O)cc2)O[C@H](CO)[C@H]1O`, the IC50 in assay [1] turned out to be 37.6 µM.

`COc1cc(/C=C/C(=O)O[C@H]2[C@H](Oc3c(O)cc(O)cc3/C=C/c3ccc(O)cc3)O[C@H](CO)[C@@H](O)[C@@H]2O)ccc1O`: the IC50 in assay [1] was more than 50 µM.

Consider `Oc1ccc(/C=C/c2cc(O)cc(O)c2)cc1` [RESVERATROL], for which the concentration for half-maximal inhibition (IC50) in assay [1] was more than 50 µM.

As to `Oc1ccc([C@@H]2Oc3ccc(/C=C/c4cc(O)cc(O)c4O)cc3[C@H]2c2cc(O)cc(O)c2O)cc1`, the IC50 in assay [1] is 1.9 µM. Besides, the Ki (in general, the dissociation constant of the complex between target and ligand, obtained from inhibition or displacement) in assay [3] was 0.92 µM. Besides, in assay [4], the inhibition result was “Active”.

As to `C[C@@H]1O[C@@H](Oc2c(O)cc(O)cc2/C=C/c2ccc(O)cc2)[C@H](O)[C@H](O)[C@H]1O`, the IC50 in assay [1] is more than 50 µM.

Take `OC[C@H]1O[C@@H](OC[C@H]2O[C@@H](Oc3c(O)cc(O)cc3/C=C/c3ccc(O)cc3)[C@H](O)[C@@H](O)[C@@H]2O)[C@H](O)[C@@H](O)[C@@H]1O`: the IC50 in assay [1] was more than 50 µM.

`OC[C@H]1O[C@@H](Oc2c(O)cc(O)cc2/C=C/c2ccc3c(c2)[C@@H](c2cc(O)cc(O)c2O[C@@H]2O[C@H](CO)[C@@H](O)[C@H](O)[C@H]2O)[C@H](c2ccc(O)cc2)O3)[C@H](O)[C@@H](O)[C@@H]1O`: in assay [1], the IC50 amounted to 34.9 µM.

Consider `Oc1ccc([C@H]2Oc3ccc(/C=C/c4cc(O)cc(O)c4O)cc3[C@@H]2c2cc(O)cc(O)c2O)cc1`, for which the IC50 in assay [1] amounted to 2.1 µM. Besides, the inhibition constant Ki in assay [3] came to 1.02 µM. Further, the inhibition result in assay [4] is “Active”.

Regarding `OC[C@H]1O[C@@H](Oc2c(O)cc(O)cc2/C=C/c2ccc(O)cc2)[C@H](O)[C@@H](O)[C@@H]1O`, the IC50 was more than 50 µM in assay [1] and 40000 µM in assay [2].

Take `CC(=O)OC[C@H]1O[C@@H](Oc2c(O)cc(O)cc2/C=C/c2ccc(O)cc2)[C@H](O)[C@@H](O)[C@@H]1O`: the IC50 in assay [1] is more than 50 µM.

As for `OC[C@H]1O[C@@H](Oc2c(O)cc(O)cc2/C=C/c2ccc3c(c2)[C@H](c2cc(O)cc(O)c2O[C@@H]2O[C@H](CO)[C@@H](O)[C@H](O)[C@H]2O)[C@@H](c2ccc(O)cc2)O3)[C@H](O)[C@@H](O)[C@@H]1O`, the IC50 in assay [1] turned out to be 32.2 µM.

The values are drawn from ChEMBL document CHEMBL4602658, “Stilbenes with Potent Protein Tyrosine Phosphatase-1B Inhibitory Activity from the Roots of Polygonum multiflorum” (J Nat Prod, 2020).
